Activity calls are given as the source filed them. No cut-off for these calls is given here.
Assays:
[1] = biological target: T1, Bromodomain-containing protein 4 (Homo sapiens, UniProt O60885); test: Inhibition of BRD4 in human SAE cells assessed as reduction in TLR3 agonist poly(I:C) -induced ISG54 RNA expression preincubated for 24 hrs followed by poly(I:C) addition and measured after 4 hrs by SYBR green dye-based qRT-PCR analysis; format: cell-based
[2] = biological target: T1, Bromodomain-containing protein 4; test: Inhibition of BRD4 in human SAE cells assessed as reduction in TLR3 agonist poly(I:C) -induced ISG56 RNA expression preincubated for 24 hrs followed by poly(I:C) addition and measured after 4 hrs by SYBR green dye-based qRT-PCR analysis; format: cell-based
[3] = biological target: T1, Bromodomain-containing protein 4; test: Inhibition of BRD4 in human SAE cells assessed as reduction in TLR3 agonist poly(I:C) -induced IL-8 RNA expression preincubated for 24 hrs followed by poly(I:C) addition and measured after 4 hrs by SYBR green dye-based qRT-PCR analysis; format: cell-based
[4] = biological target: T1, Bromodomain-containing protein 4; test: Inhibition of BRD4 in human SAE cells assessed as reduction in TLR3 agonist poly(I:C) -induced grobeta RNA expression preincubated for 24 hrs followed by poly(I:C) addition and measured after 4 hrs by SYBR green dye-based qRT-PCR analysis; format: cell-based
CREB-binding protein = CREB-binding protein (Homo sapiens, UniProt Q92793); test: Inhibition of CBP (unknown origin) after 1 hr by TR-FRET assay
Chain of CREB-binding protein (Q92793 whole entry): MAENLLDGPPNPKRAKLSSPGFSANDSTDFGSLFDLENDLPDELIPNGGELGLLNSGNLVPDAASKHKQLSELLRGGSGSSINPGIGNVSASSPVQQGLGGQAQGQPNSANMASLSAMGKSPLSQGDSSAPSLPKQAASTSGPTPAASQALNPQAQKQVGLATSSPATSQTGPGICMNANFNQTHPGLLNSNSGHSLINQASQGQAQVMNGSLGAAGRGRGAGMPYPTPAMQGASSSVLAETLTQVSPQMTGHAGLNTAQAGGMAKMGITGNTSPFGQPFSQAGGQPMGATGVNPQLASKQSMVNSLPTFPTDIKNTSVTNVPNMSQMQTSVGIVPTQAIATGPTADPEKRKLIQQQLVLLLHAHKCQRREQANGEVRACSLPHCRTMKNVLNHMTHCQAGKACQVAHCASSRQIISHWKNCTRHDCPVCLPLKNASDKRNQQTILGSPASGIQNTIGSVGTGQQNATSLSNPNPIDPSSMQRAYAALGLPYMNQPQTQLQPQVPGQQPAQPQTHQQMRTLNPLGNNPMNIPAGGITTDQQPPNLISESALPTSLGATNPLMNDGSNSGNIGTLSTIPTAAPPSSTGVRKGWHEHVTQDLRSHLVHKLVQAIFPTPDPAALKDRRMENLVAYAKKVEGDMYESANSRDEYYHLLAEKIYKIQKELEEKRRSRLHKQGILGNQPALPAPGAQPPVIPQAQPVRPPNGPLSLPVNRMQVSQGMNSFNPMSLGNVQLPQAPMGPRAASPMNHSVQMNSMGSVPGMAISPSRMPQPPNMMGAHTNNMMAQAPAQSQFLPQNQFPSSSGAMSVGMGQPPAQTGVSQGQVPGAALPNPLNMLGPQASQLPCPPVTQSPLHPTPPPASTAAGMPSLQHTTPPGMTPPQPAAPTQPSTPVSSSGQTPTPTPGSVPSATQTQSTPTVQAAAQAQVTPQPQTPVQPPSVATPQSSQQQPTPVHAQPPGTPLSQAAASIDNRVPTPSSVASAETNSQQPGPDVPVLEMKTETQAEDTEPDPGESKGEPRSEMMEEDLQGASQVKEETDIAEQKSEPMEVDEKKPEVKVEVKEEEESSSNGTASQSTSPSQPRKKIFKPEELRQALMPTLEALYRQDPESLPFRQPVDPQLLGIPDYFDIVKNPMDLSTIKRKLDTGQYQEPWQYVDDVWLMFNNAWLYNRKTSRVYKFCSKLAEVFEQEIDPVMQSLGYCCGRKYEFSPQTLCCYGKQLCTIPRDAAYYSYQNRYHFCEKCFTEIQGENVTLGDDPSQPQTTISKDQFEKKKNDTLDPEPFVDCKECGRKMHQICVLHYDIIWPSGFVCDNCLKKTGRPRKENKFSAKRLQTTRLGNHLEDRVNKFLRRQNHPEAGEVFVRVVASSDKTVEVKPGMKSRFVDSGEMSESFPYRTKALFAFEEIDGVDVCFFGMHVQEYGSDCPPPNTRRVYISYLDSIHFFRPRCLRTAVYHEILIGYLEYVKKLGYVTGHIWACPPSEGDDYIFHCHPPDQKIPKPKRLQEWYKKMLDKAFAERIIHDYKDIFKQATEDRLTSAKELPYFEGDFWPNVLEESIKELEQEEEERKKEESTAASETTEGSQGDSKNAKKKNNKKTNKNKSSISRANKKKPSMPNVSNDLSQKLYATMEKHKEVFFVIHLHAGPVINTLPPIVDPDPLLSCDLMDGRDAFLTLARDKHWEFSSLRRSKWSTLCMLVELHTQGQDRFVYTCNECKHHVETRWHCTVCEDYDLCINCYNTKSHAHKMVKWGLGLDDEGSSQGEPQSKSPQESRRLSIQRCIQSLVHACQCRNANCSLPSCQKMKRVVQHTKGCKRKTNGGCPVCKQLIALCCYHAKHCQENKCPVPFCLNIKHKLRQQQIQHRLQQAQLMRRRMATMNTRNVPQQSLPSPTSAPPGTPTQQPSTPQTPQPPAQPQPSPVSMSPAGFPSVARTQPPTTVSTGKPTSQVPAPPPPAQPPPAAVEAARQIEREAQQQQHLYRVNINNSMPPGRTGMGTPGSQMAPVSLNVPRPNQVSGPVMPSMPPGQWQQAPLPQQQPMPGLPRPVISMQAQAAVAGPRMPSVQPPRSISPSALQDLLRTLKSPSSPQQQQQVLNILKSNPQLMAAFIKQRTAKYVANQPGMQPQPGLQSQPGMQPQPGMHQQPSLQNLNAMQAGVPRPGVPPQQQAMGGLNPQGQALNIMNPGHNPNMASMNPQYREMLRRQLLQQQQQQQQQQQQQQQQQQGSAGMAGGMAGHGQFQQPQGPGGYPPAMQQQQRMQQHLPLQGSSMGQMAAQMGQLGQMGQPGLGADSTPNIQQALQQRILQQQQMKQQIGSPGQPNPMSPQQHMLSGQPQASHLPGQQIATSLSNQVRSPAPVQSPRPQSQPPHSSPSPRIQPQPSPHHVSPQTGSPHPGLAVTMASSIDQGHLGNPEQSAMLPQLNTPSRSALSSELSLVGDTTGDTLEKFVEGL
Outline: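 Isolated bromodomain in a kit TR-FRET assay. Inhibitor series 0.01 nM to 100 μM, incubated 1 h at room temperature. Excitation 340 nm, emission read at 620 and 670 nm with 100 μs delay and 500 μs window. IC50 from the sigmoidal plot of the 670/620 ratio against concentration. Mean of at least two runs.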

[5] = Half life in rat at 10 mg/kg, iv; format: ADME, organism-based; settings: in vivo
[6] = AUC (0 to t) in rat at 10 mg/kg, iv; format: ADME, organism-based; settings: in vivo
[7] = Volume of distribution at steady state in rat at 10 mg/kg, iv; format: ADME, organism-based; settings: in vivo, read-out: Vdss
[8] = Total clearance in rat at 10 mg/kg, iv; format: ADME, organism-based; settings: in vivo
[9] = Cmax in rat at 20 mg/kg, po; format: ADME, organism-based; design: dose 20 mg/kg, route oral; settings: in vivo
[10] = AUC (0 to t) in rat at 20 mg/kg, po; format: ADME, organism-based; settings: in vivo
Mus musculus [11] = test: (§1) Anti-inflammatory activity in poly(I:C)-induced airway inflammation C57BL/6 mouse model assessed as reduction in neutrophils recruitment into bronchoalveolar lavage fluid at 10 mg/kg, ip administered 1 day prior to poly(I:C) stimulation and redosed on day 2 followed by poly(I:C) stimulation by trypan blue staining-based hemocytometric analysis; format: functional, organism-based
Mus musculus [12] = test: Anti-inflammatory activity in poly(I:C)-induced airway inflammation C57BL/6 mouse model assessed as reduction in mKC expression in lung at 10 mg/kg, ip administered 1 day prior to poly(I:C) stimulation and redosed on day 2 followed by poly(I:C) stimulation; format: functional, organism-based
Outline: (§2)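 Male C57BL/6J mice, 12 weeks old, were given 10 mg/kg i.p. one day before stimulation. The next day they got a second dose, immediately followed by intranasal poly(I:C) (300 μg in 50 μL PBS) or PBS alone. Compound was taken up in DMSO and diluted in 10% hydroxypropyl β-cyclodextrin in PBS. Mice were euthanized one day later and lung tissue was collected for cytokine expression.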

Mus musculus [13] = test: Anti-inflammatory activity in poly(I:C)-induced airway inflammation C57BL/6 mouse model assessed as reduction in mISG54 expression in lung at 10 mg/kg, ip administered 1 day prior to poly(I:C) stimulation and redosed on day 2 followed by poly(I:C) stimulation; format: functional, organism-based; outline: as §2
Mus musculus [14] = test: Anti-inflammatory activity in poly(I:C)-induced airway inflammation C57BL/6 mouse model assessed as reduction in mIL6 expression in lung at 10 mg/kg, ip administered 1 day prior to poly(I:C) stimulation and redosed on day 2 followed by poly(I:C) stimulation; format: functional, organism-based; outline: as §2
Mus musculus [15] = test: Anti-inflammatory activity in poly(I:C)-induced airway inflammation C57BL/6 mouse model assessed as reduction in mCIG5 expression in lung at 10 mg/kg, ip administered 1 day prior to poly(I:C) stimulation and redosed on day 2 followed by poly(I:C) stimulation; format: functional, organism-based; outline: as §2
Mus musculus [16] = test: as §1, with “total cells in” for “neutrophils recruitment into”; format: functional, organism-based

SMILES	IC50 [1]	IC50 [2]	IC50 [3]	IC50 [4]	IC50 (CREB-binding protein)	half-life [5]	AUC(0-t) [6]	Vd [7]	clearance [8]	Cmax [9]	AUC(0-t) [10]	Activity (Mus musculus [11])	Activity (Mus musculus [12])	Activity (Mus musculus [13])	Activity (Mus musculus [14])	Activity (Mus musculus [15])	Activity (Mus musculus [16])
CC(C)(C)c1cc(-c2nnc(-c3cc(F)cc(Cl)c3)o2)no1	7.9 µM	7.7 µM	4.3 µM	3.9 µM	–	–	–	–	–	–	–	–	–	–	–	–	–
Cc1cc(/N=N/c2ccc3c(c2)CCC(=O)N3)c(N)cc1O	0.49 µM	0.51 µM	0.53 µM	0.58 µM	> 10 µM	1.2 h	14700 ng·h/mL	0.864 L/kg	11.5 mL/min/kg	80 ng/mL	450 ng·h/mL	Active	Active	Active	Active	Active	Active
COc1cc(OC)c2c(=O)[nH]c(-c3cc(C)c(OCCO)c(C)c3)nc2c1 [APABETALONE]	–	–	–	–	> 10 µM	–	–	–	–	–	–	inactive	inactive	inactive	inactive	inactive	–
Cc1sc2c(c1C)C(c1ccc(Cl)cc1)=N[C@@H](CC(=O)OC(C)(C)C)c1nnc(C)n1-2	–	–	–	–	9.6 µM	–	–	–	–	–	–	inactive	inactive	inactive	inactive	inactive	–

— ChEMBL document CHEMBL4152207, “Discovery of potent and selective BRD4 inhibitors capable of blocking TLR3-induced acute airway inflammation” (Eur J Med Chem, 2018)
